Assay results published in ChEMBL document CHEMBL4184260, “Fluorous-tag assisted synthesis of a glycosaminoglycan mimetic tetrasaccharide as a high-affinity FGF-2 and midkine ligand” (Bioorg Med Chem, 2018).
pIC50: −log10 of the molar value.

Assays:
Midkine = target: T1, Midkine (Homo sapiens, UniProt P21741); assay: Inhibition of fluorescein labelled heparin-like hexasaccharide probe binding to recombinant human midkine after 5 mins by fluorescence polarization assay
T1 sequence (P21741 whole entry): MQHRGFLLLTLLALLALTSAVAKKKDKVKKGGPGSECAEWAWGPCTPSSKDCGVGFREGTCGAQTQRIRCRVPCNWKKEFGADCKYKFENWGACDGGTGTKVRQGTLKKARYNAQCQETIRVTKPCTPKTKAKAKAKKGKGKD
Procedure, shortened: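 Recombinant human midkine at 63 nM final with 10 nM fluorescein-labelled heparin-like hexasaccharide probe in PBS (10 mM, pH 7.4) plus 0.5% BSA. […] Shaken 5 min in the dark; polarization read at ex 485 / em 535 nm. Triplicate wells averaged, one-site competition fit for IC50. At least three independent experiments.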

[1] = target: Fibroblast growth factor 2 (Homo sapiens, UniProt P09038); assay: Inhibition of fluorescein labelled heparin-like hexasaccharide probe binding to recombinant human FGF-2 after 5 mins by fluorescence polarization assay
Fibroblast growth factor 2, sequence (P09038 143-288 limits assumed): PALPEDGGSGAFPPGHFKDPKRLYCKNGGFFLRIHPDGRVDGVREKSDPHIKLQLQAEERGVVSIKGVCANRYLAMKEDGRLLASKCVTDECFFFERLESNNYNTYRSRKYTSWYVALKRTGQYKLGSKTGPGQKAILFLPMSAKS

[2] = Solubility of the compound in PBS buffer at 100 uM at pH 7.4 in presence of 1% DMSO; assay type: physicochemical; details: pH 7.4, 100 µM

Row | pIC50 (Midkine) | pIC50 [1] | solubility [2] | Compound
1 | 5.89 | 4.38 |  | COc1ccc(O[C@@H]2O[C@H](C(=O)OCc3ccccc3)[C@@H](O[C@@H]3O[C@H](COS(=O)(=O)O)[C@@H](OS(=O)(=O)O)[C@H](O[C@@H]4O[C@H](C(=O)OCc5ccccc5)[C@@H](O[C@@H]5O[C@H](COS(=O)(=O)O)[C@@H](OS(=O)(=O)O)[C@H](OC(=O)CCC(C)=O)[C@H]5NC(=O)C(F)(F)F)[C@H](OCc5ccccc5)[C@H]4OC(=O)c4ccccc4)[C@H]3NC(=O)C(F)(F)F)[C@H](OCc3ccccc3)[C@H]2OC(=O)c2ccccc2)cc1
2 |  |  | Soluble | COc1ccc(O[C@@H]2O[C@H](COC(=O)CCC(F)(F)C(F)(F)C(F)(F)C(F)(F)C(F)(F)C(F)(F)C(F)(F)C(F)(F)F)[C@@H](O[C@@H]3O[C@H](CO[SH+]([O-])(O)O)[C@@H](O[SH+]([O-])(O)O)[C@H](O[C@@H]4O[C@H](COC(=O)C(C)(C)C)[C@@H](O[C@@H]5O[C@H](CO[SH+]([O-])(O)O)[C@@H](O[SH+]([O-])(O)O)[C@H](OC(=O)CCC(C)=O)[C@H]5N5C(=O)c6ccccc6C5=O)[C@H](OCc5ccccc5)[C@H]4OC(=O)c4ccccc4)[C@H]3N3C(=O)c4ccccc4C3=O)[C@H](OCc3ccccc3)[C@H]2OC(=O)c2ccccc2)cc1
3 | 3.60 | 3.57 |  | COc1ccc(O[C@@H]2O[C@H](C(=O)O)[C@@H](O[C@@H]3O[C@H](COS(=O)(=O)O)[C@@H](OS(=O)(=O)O)[C@H](O[C@@H]4O[C@H](C(=O)O)[C@@H](O[C@@H]5O[C@H](COS(=O)(=O)O)[C@@H](OS(=O)(=O)O)[C@H](O)[C@H]5NC(C)=O)[C@H](O)[C@H]4O)[C@H]3NC(C)=O)[C@H](O)[C@H]2O)cc1
